Bioassay records (PubChem BioAssay)
MEKK2 WT-MEK5: modulators of MEK5 binding to wildtype MEKK2, primary screen, biochemical, multiplex bead flow cytometry, Alexa488-MEK5; Mitogen-activated protein kinase kinase kinase 2 (Homo sapiens), Q9Y2U5; Alexa488-MEK5 binding to MEKK2 WT; actives lie on both sides; binding response (% of control), % at 10 µM; 290,000 compounds, 1.1% hits; in the data active = binding response below about 67% or above about 130%
MEKK2 mut-MEK5: MEK5 binding signal on mutant MEKK2 PB1, primary screen, biochemical, multiplex bead flow cytometry, Alexa488-MEK5; AID 1530, 2009; Alexa488-MEK5 binding to MEKK2 mutant; percent response, % at 10 µM; 290,000 compounds, 0.35% hits; in the data active = percent response above about 24%, passing the limit was not always enough
ATG4B inhibitor: ATG4B protease inhibitors, primary screen, biochemical, fluorescence, uHTS | AID 504462, 2011 | 340,000 compounds, 0.51% hits | ATG4B cleavage of LC3-PLA2, NBD-HPC fluorescence, 1 h | inhibition, % at 8.33 µM; in the data active = inhibition above about 40%
Target sequence (Q9Y4P1 whole entry, looked up): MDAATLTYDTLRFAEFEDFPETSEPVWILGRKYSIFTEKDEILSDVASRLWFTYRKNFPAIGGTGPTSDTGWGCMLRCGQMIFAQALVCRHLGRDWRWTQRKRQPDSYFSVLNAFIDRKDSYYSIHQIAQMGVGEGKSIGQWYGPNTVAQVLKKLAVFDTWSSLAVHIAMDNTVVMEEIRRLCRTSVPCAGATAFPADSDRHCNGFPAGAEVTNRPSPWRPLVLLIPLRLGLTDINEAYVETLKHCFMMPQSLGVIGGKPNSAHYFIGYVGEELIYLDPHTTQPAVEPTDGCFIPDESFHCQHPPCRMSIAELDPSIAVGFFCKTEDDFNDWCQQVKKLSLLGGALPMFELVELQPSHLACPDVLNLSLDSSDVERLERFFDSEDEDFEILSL
MEKK3 PB1 HTS: modulators of MEKK3-MEK5 PB1 binding, primary screen, biochemical, wildtype MEKK3, multiplex bead flow cytometry, Alexa488-MEK5. Mitogen-activated protein kinase kinase kinase 3 (Homo sapiens), Q99759. bead-based flow cytometry, Alexa488-MEK5 binding to MEKK3; actives lie on both sides; 0 = blocked by unlabeled MEK5, 100 = vehicle. binding response (% of control), % at 10 µM. 290,000 compounds, 1.4% hits;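 active = binding response more than 3 SD above or below the average of its plate-row segment, actives on both sides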;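 note: Alexa488 bead fluorescence after subtracting the streptavidin-only scavenger bead signal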
Beta2AR agonist: beta2AR agonists driving receptor internalization, primary screen, cell-based, FAP fluorogen, flow cytometry; 340,000 compounds, 0.43% hits; AID 504454, 2011; Beta-2 adrenergic receptor (Homo sapiens), P07550; Am2.2-beta2AR cells; response, % (test concentration not listed);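 active = response above a set limit, near 3 SD of response in nonfluorescent compounds, cut at about 42% in these data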
Dynein transport: inhibitors of GR-EGFP nuclear translocation, primary screen, dynein cargo transport inhibitor project, imaging, high-content, 3617.4 mouse cells | test concentration mostly 20 µM; stimulated with dexamethasone, 1 µM; stronger effect = lower value | z-score, hits read low | 220,000 compounds, 0.47% hits | AID 1381, 2008;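 active = plate z-score of nuclear minus cytoplasmic receptor signal below a set negative limit, without overly bright fluorescence or cell loss, cut at about -3.5 in these data, passing the limit was not always enough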;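 note: z-score of nuclear minus cytoplasmic ring GR-EGFP intensity difference per well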
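Medium: Induction medium lacking tetracycline, stripped serum | Probe or stimulus: 1.0 µM final dexamethasone stimulus | Schedule: 48 h induction, then 1 h compound, then 30 min agonist, 37 °C | Signal: Automated 10x imaging of fixed Hoechst-stained cells | Evaluation: Per-cell GR-EGFP intensity, nucleus versus surrounding cytoplasmic ring, well-averaged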
Dynein confirm: dynein cargo transport inhibitors, GR-EGFP translocation, confirmation, imaging, high-content imaging, GR-EGFP cells; calls only at 20 µM; 1,000 compounds, 69% hits; AID 463116, 2010; shares compounds with Dynein transport; 3617.4 GR-EGFP nuclear translocation imaging, dexamethasone-induced;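 active = inhibition of receptor movement into the nucleus at or above a set limit in both runs, with normal cell brightness and cell count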;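 note: dexamethasone at 1 µM final in well for 30 min; nuclear minus cytoplasmic GR-EGFP mean intensity difference in channel 2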
Numbers without * were called inactive; i = inactive; · = not tested or not shown; + = active, no number; [ ] = dose if it differs, or a comment. Hits are enriched below; roughly 2.9% of the tested compounds scored in any of these assays.

SMILES	MEKK2 WT-MEK5	MEKK2 mut-MEK5	ATG4B inhibitor	MEKK3 PB1 HTS	Beta2AR agonist	Dynein transport	Dynein confirm
CO/N=C/NC(=O)c1c(OC)ccnc1Oc1ccccc1	101.0	3.0	1.8	100.0	15.8	-0.433	·
CC(C)CNC(=O)C(=O)NCC1OCCN1S(=O)(=O)c1cccs1 (stereo unspecified)	104.0	5.0	5.3	102.0	5.2	·	·
COc1ccc2nc(N3CCCC3)c(C#N)cc2c1	91.0	-4.0	-19.0	100.0	-1.6	-4.17*	i
CC1(C)CC(=O)C2=C(C1)Oc1nc3ccccc3cc1C2C(C#N)C#N (stereo unspecified)	103.0	4.0	-2.9	103.0	-0.7	-4.39*	+
Cc1ccc(N(CC(=O)NC2CCCC2)C(=O)CCC(=O)Nc2nc(C)cs2)cc1	103.0	-3.0	-4.8	102.0	0.6	·	·
CCc1sc(C(C2C(=O)CC(C)(C)CC2=O)C2C(=O)CC(C)(C)CC2=O)cc1[N+](=O)[O-]	96.0	-6.0	-11.6	101.0	21.6	-5.2*	i
COc1ccc(/C=C/C(=O)c2c(O)c(OC)c3occc3c2OC)cc1	88.0	-5.0	-4.3	88.0	18.2	-4.71*	+
O=[N+]([O-])c1ccc(N2CCN(C(=S)c3cccc([N+](=O)[O-])c3)CC2)cc1	114.0	25.0	-6.2	125.0	6.8	0.602	·
O=C(COC(=O)C1COc2ccccc2O1)Nc1cccc(S(=O)(=O)N2CCCCC2)c1 (stereo unspecified)	99.0	0.0	-5.3	98.0	4.7	1.94	·
C#CCn1cc(/C=N/NC(=O)COc2cccc3cccnc23)c2ccccc21	91.0	-2.0	20.9	90.0	-3.3	0.282	·
CCCn1c(CCNc2nc(-c3cccc(Br)c3)cs2)nc2ccccc21	·	·	-2.5	·	-23.2	·	·
O=C(NC(=S)Nc1ccc(-c2ccc(CO)o2)cc1)c1cccs1	100.0	-5.0	7.3	114.0	1.3	-6.62*	i
Cc1cc2nnc(SCCCCN3C(=O)c4ccccc4C3=O)n2c2ccccc12	101.0	3.0	·	100.0	·	0.68	·
Cc1ncc(CCl)c2c1OC(C)(C)OC2	100.0	9.0	-9.6	110.0	-4.6	-4.41*	i
CN(C)c1oc(-c2ccccc2[N+](=O)[O-])nc1C#N	102.0	3.0	-8.3	104.0	0.7	-5.06*	i
COc1ccccc1C(=O)/C=C/c1ccc(N2CCCCC2)c([N+](=O)[O-])c1	98.0	-2.0	19.8	100.0	0.0	-5.35*	+
O=C(Nc1cccnc1)c1cc(S(=O)(=O)N2CCCCC2)c(Cl)cc1Cl	108.0	2.0	0.2	99.0	0.9	·	·
O=S(=O)(CCSc1ccccn1)c1nc2ccccc2s1	95.0	-8.0	4.5	96.0	-0.3	-4.02*	+
CCOc1nc2c(c(=O)n(C)c(=O)n2C)n1Cc1ccccc1Cl	76.0	-7.0	-4.4	75.0	-1.0	-0.382	·
CCOC(=O)/C(=C\C=C1/Sc2cc(OCC)c(OCC)cc2N1CC)C(C)=O	97.0	-5.0	-53.2	119.0	-6.4	-3.65	i
CCN(C(=O)c1ccc(NC(C)=O)cc1)c1ccccc1	102.0	4.0	-6.9	101.0	-13.7	-0.229	·
COc1ccc(CCC(=O)NCCS(=O)(=O)N2CCN(c3ccc(F)cc3)CC2)cc1	·	·	-1.8	·	0.7	·	·
Cc1ccc(C(=O)Nc2cccnc2)cc1Cl	106.0	3.0	4.8	105.0	-5.9	·	·
COc1ccc2cc3c(N)nn(C(=O)c4ccc(Cl)c([N+](=O)[O-])c4)c3nc2c1	89.0	-2.0	9.4	104.0	27.2	0.79	·
O=C(N/N=C/c1c(O)n(-c2ccc(Cl)cn2)c(=O)c2ccccc12)C1CC1	111.0	14.0	0.7	98.0	-2.0	-0.868	·
SMILES	MEKK2 WT-MEK5	MEKK2 mut-MEK5	ATG4B inhibitor	MEKK3 PB1 HTS	Beta2AR agonist	Dynein transport	Dynein confirm
COc1cc(C(Nc2ccccn2)c2ccc3ccc(C)nc3c2O)cc(OC)c1O (stereo unspecified)	97.0	0.0	-4.4	98.0	40.4	-3.64*	+
CCC(C)C(=O)Nc1cccc(SC)c1 (stereo unspecified)	87.0	-10.0	·	90.0	·	0.324	·
Cc1cc(Nc2ccc(Cl)cc2)n2ncnc2n1	104.0	3.0	-0.8	104.0	-1.4	·	·
O=C(c1ccc(C(F)(F)F)cc1)C1CCCN(C(=O)CCc2ccncc2)C1 (stereo unspecified)	103.0	-3.0	30.1	100.0	-3.9	·	·
O=C1N/C(=C/c2ccc(N3CCOCC3)o2)C(=O)N1c1cccc(Cl)c1	87.0	-7.0	-20.3	93.0	17.7	-4.15	i
CC1=C(C)CC(C(=O)NNC(=O)c2csc(C)c2C)C(C(=O)O)C1 (stereo unspecified)	96.0	-2.0	1.2	98.0	7.3	0.826	·
O=C(Cn1c(=O)oc2cc(S(=O)(=O)NCc3ccccc3)ccc21)N1CCCC1	94.0	-5.0	-1.1	98.0	-10.3	-5.21*	i
Cc1nc(-c2ccccn2)nc(SCC(=O)c2ccccc2)c1Cl	110.0	20.0	-6.4	122.0	-11.4	-1.39	·
CCN(CC)c1ccc(/C=C/c2cc(-c3ccccc3)c3ccccc3n2)cc1	93.0	2.0	5.7	74.0*[inhibitor]	-874.1	-5.64	i
CC(C)CC(=O)Nc1ccc(S(=O)(=O)Nc2nccs2)cc1	95.0	-3.0	0.7	96.0	-6.5	·	·
COCCCNc1nc2c(-c3ccc(Cl)cc3)nnn2c2ccccc12	100.0	-2.0	-7.6	109.0	-10.3	-4.19*	i
O=C(Nc1nccs1)c1cc(-c2ccncc2)nc2ccccc12	100.0	0.0	-6.6	107.0	-7.8	-0.289	·
Cc1c(Cl)cccc1NC(=S)NCCc1ccccn1	100.0	-2.0	27.9	99.0	4.2	1.71	·
N#CC1=C(N)OC2=C(CC/C2=C\c2ccccc2)C1c1ccccc1 (stereo unspecified)	·	·	-2.5	·	-173.4	-4.31	+
Cc1ccc(Nc2nnc(SCC(=O)c3c(N)n(C4CC4)c(=O)[nH]c3=O)s2)cc1C	·	·	-9.0	·	0.1	·	·
